Measurements published in ChEMBL document CHEMBL1124503, “The role of position 4 in angiotensin II antagonism: a structure-activity study” (J Med Chem, 1989).
*1 amine or outer side, *2 acyl side, *3 side chain or, on linkers, in order; H or OH if unused. Where a SMILES comes first, the peptide text is derived from it. [ ]: non-standard residue; d: D form. Phe(4-SO2NH2) = N[C@@H](Cc1ccc(S(N)(=O)=O)cc1)C(=O)O; Phe(4-NO2) = N[C@@H](Cc1ccc([N+](=O)[O-])cc1)C(=O)O; Phe(4-SO3H) = N[C@@H](Cc1ccc(S(=O)(=O)O)cc1)C(=O)O; X2 = CC(=O)NCSc1ccc(C[C@H](N[*:1])C(=O)[*:2])cc1; Phe(4-B(OH)2) = N[C@@H](Cc1ccc(B(O)O)cc1)C(=O)O; Phe(4-Cl) = N[C@@H](Cc1ccc(Cl)cc1)C(=O)O; X1 = O=C([C@H](Cc1ccc(S)cc1)N[*:1])[*:2]; Phe(4-NH2) = Nc1ccc(C[C@H](N)C(=O)O)cc1; Phe(4-F) = N[C@@H](Cc1ccc(F)cc1)C(=O)O; Sar = CNCC(=O)O

Key:
Oryctolagus cuniculus = species on record: Oryctolagus cuniculus; experiment: Antagonist activity pA2, was measured in the in vitro rabbit aorta strip assay; format: functional; details: read-out: pA2 (converted)
Summary of the method: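 Isolated rabbit aorta strip (method of Rioux et al.); pA2 against the ANG II dose-response curve, determined at low antagonist doses within the competitive-inhibition range.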

Rattus norvegicus [1] = experiment: Residual ANG II-like antagonist activity, ID50 was measured in vivo, in the rat blood pressure assay; format: functional
[2] = molecular target: Angiotensin II receptor (Rattus norvegicus) (UniProt P29089+P25095+P35351); experiment: In vivo blood pressure increase produced by a 1 ug bolus i.v.; format: functional, organism-based
Summary of the method: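 Rat blood pressure assay (Regoli et al.); agonist activity read as the mmHg rise in blood pressure after a 1 μg intravenous bolus of compound.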

[3] = test system: Angiotensin II receptor (Oryctolagus cuniculus); experiment: Angiotensin II-like agonist activity, measured in the in vitro rabbit aorta strip assay
Rattus norvegicus [4] = species on record: Rattus norvegicus; experiment: Antagonist activity pA2, was measured in the in vitro rat uterus strip assay; format: functional; details: read-out: pA2 (converted)

| Activity [3] | Compound | Kb (Oryctolagus cuniculus) | ID50 (Rattus norvegicus [1]) | Blood pressure [2] | Kb (Rattus norvegicus [4]) |
| --- | --- | --- | --- | --- | --- |
|  | CC[C@H](C)[C@H](NC(=O)[C@H](Cc1ccc(O)cc1)NC(=O)[C@@H](NC(=O)[C@H](CCCN=C(N)N)NC(=O)CNC)C(C)C)C(=O)N[C@@H](Cc1c[nH]cn1)C(=O)N1CCC[C@H]1C(=O)N[C@H](Cc1ccccc1)C(=O)O | 1 nM | 12.5 ng min-1 rat-1 | 10 mmHg |  |
| 0% | CC[C@H](C)[C@H](NC(=O)[C@@H]1CCCN1C(=O)[C@H](Cc1c[nH]cn1)NC(=O)[C@@H](NC(=O)[C@H](Cc1ccccc1)NC(=O)[C@@H](NC(=O)[C@H](CCCN=C(N)N)NC(=O)CNC)C(C)C)[C@@H](C)CC)C(=O)O (H-[Sar]RVFIHPI-OH) | 3.16 nM | 80 ng min-1 rat-1 | 2.7 mmHg |  |
| 0% | CC[C@H](C)[C@H](NC(=O)[C@H](Cc1ccccc1)NC(=O)[C@@H](NC(=O)[C@H](CCCN=C(N)N)NC(=O)CNC)C(C)C)C(=O)N[C@@H](Cc1c[nH]cn1)C(=O)N1CCC[C@H]1C(=O)N[C@@H](Cc1ccc(O)cc1)C(=O)O | 31.6 nM | 50 ng min-1 rat-1 | 5.5 mmHg |  |
| 22% | CC[C@H](C)[C@H](NC(=O)[C@H](Cc1ccccc1)NC(=O)[C@@H](NC(=O)[C@H](CCCN=C(N)N)NC(=O)CNC)C(C)C)C(=O)N[C@@H](Cc1c[nH]cn1)C(=O)N1CCC[C@H]1C(=O)N[C@@H](Cc1ccccc1)C(=O)O (H-[Sar]RVFIHPF-OH) | 12.6 nM |  |  |  |
|  | CC[C@H](C)[C@H](NC(=O)[C@H](Cc1ccc(O)cc1)NC(=O)[C@@H](NC(=O)[C@H](CCCN=C(N)N)NC(=O)CNC)C(C)C)C(=O)N[C@@H](Cc1c[nH]cn1)C(=O)N1CCC[C@H]1C(=O)N[C@@H](Cc1ccccc1)C(=O)O |  |  | 50 mmHg |  |
|  | CC[C@H](C)[C@H](NC(=O)[C@@H]1CCCN1C(=O)[C@H](Cc1c[nH]cn1)NC(=O)[C@@H](NC(=O)[C@H](Cc1ccc(O)cc1)NC(=O)[C@@H](NC(=O)[C@H](CCCN=C(N)N)NC(=O)[C@@H](N)CC(=O)O)C(C)C)[C@@H](C)CC)C(=O)O |  |  |  | 5.01 nM |
| 0% | CCOc1ccc(C[C@H](NC(=O)[C@@H](NC(=O)[C@H](CCCN=C(N)N)NC(=O)CNC)C(C)C)C(=O)N[C@H](C(=O)N[C@@H](Cc2c[nH]cn2)C(=O)N2CCC[C@H]2C(=O)N[C@H](C(=O)O)[C@@H](C)CC)[C@@H](C)CC)cc1 | > 1000 nM | >1000 ng min-1 rat-1 | 5 mmHg |  |
| 0% | CC[C@H](C)[C@H](NC(=O)[C@H](Cc1ccc(OC)cc1)NC(=O)[C@@H](NC(=O)[C@H](CCCN=C(N)N)NC(=O)CNC)C(C)C)C(=O)N[C@@H](Cc1c[nH]cn1)C(=O)N1CCC[C@H]1C(=O)N[C@@H](Cc1ccccc1)C(=O)O | 79.4 nM | 250 ng min-1 rat-1 | 20 mmHg |  |
| 0% | CC[C@H](C)[C@H](NC(=O)[C@H](Cc1ccc(F)cc1)NC(=O)[C@@H](NC(=O)[C@H](CCCN=C(N)N)NC(=O)CNC)C(C)C)C(=O)N[C@@H](Cc1c[nH]cn1)C(=O)N1CCC[C@H]1C(=O)N[C@H](Cc1ccccc1)C(=O)O | 141 nM | 50 ng min-1 rat-1 | 10 mmHg |  |
| 0% | CC[C@H](C)[C@H](NC(=O)[C@@H]1CCCN1C(=O)[C@H](Cc1c[nH]cn1)NC(=O)[C@@H](NC(=O)[C@H](Cc1ccc(B(O)O)cc1)NC(=O)[C@@H](NC(=O)[C@H](CCCN=C(N)N)NC(=O)CNC)C(C)C)[C@@H](C)CC)C(=O)O (H-[Sar]RV[Phe(4-B(OH)2)]IHPI-OH) | 2000 nM | 500 ng min-1 rat-1 | 0 mmHg |  |
| 0% | CC[C@H](C)[C@H](NC(=O)[C@H](Cc1ccc(S(=O)(=O)O)cc1)NC(=O)[C@@H](NC(=O)[C@H](CCCN=C(N)N)NC(=O)CNC)C(C)C)C(=O)N[C@@H](Cc1c[nH]cn1)C(=O)N1CCC[C@H]1C(=O)N[C@@H](Cc1ccccc1)C(=O)O (H-[Sar]RV[Phe(4-SO3H)]IHPF-OH) | > 1000 nM |  |  |  |
| 0.9% | CC[C@H](C)[C@H](NC(=O)[C@H](Cc1ccc(S)cc1)NC(=O)[C@@H](NC(=O)[C@H](CCCN=C(N)N)NC(=O)CNC)C(C)C)C(=O)N[C@@H](Cc1c[nH]cn1)C(=O)N1CCC[C@H]1C(=O)N[C@@H](Cc1ccccc1)C(=O)O (H-[Sar]RV[X1]IHPF-OH) | > 1000 nM |  |  |  |
|  | CC[C@H](C)[C@H](NC(=O)[C@H](Cc1ccc(F)cc1)NC(=O)[C@@H](NC(=O)[C@H](CCCN=C(N)N)NC(=O)[C@@H](N)CC(=O)O)C(C)C)C(=O)N[C@@H](Cc1c[nH]cn1)C(=O)N1CCC[C@H]1C(=O)N[C@@H](Cc1ccccc1)C(=O)O (H-DRV[Phe(4-F)]IHPF-OH) |  |  |  | 501 nM |
| 0% | CC[C@H](C)[C@H](NC(=O)[C@@H]1CCCN1C(=O)[C@H](Cc1c[nH]cn1)NC(=O)[C@@H](NC(=O)[C@H](Cc1ccc(OC)cc1)NC(=O)[C@@H](NC(=O)[C@H](CCCN=C(N)N)NC(=O)CNC)C(C)C)[C@@H](C)CC)C(=O)O | 79.4 nM | 100 ng min-1 rat-1 | 3 mmHg |  |
| 0% | CC[C@H](C)[C@H](NC(=O)[C@H](Cc1ccc(F)cc1)NC(=O)[C@@H](NC(=O)[C@H](CCCN=C(N)N)NC(=O)CNC)C(C)C)C(=O)N[C@@H](Cc1c[nH]cn1)C(=O)N1CCC[C@H]1C(=O)N[C@@H](Cc1ccccc1)C(=O)O | 31.6 nM | 150 ng min-1 rat-1 | 22 mmHg |  |
| 0% | CC[C@H](C)[C@H](NC(=O)[C@H](Cc1ccc(O)cc1)NC(=O)[C@@H](NC(=O)[C@H](CCCN=C(N)N)NC(=O)CNC)C(C)C)C(=O)N[C@@H](Cc1c[nH]cn1)C(=O)N1CCC[C@H]1C(=O)N[C@H](Cc1ccc(O)cc1)C(=O)O | 5.62 nM | 20 ng min-1 rat-1 | 15 mmHg |  |
|  | CC[C@H](C)[C@H](NC(=O)C1CCCN1C(=O)[C@H](Cc1c[nH]cn1)NC(=O)[C@@H](NC(=O)[C@H](Cc1ccc(O)cc1)NC(=O)[C@@H](NC(=O)[C@H](CCCN=C(N)N)NC(=O)CNC)C(C)C)[C@@H](C)CC)C(=O)O (single isomer, unassigned) | 0.794 nM | 10 ng min-1 rat-1 | 10 mmHg |  |
|  | H-DRVYIHPC-OH |  |  |  | 6.03 nM |
| 0% | CC[C@H](C)[C@H](NC(=O)[C@H](Cc1ccc(Cl)cc1)NC(=O)[C@@H](NC(=O)[C@H](CCCN=C(N)N)NC(=O)CNC)C(C)C)C(=O)N[C@@H](Cc1c[nH]cn1)C(=O)N1CCC[C@H]1C(=O)N[C@@H](Cc1ccccc1)C(=O)O (H-[Sar]RV[Phe(4-Cl)]IHPF-OH) | 31.6 nM | 30 ng min-1 rat-1 | 5.5 mmHg |  |
| 0% | CC[C@H](C)[C@H](NC(=O)[C@@H]1CCCN1C(=O)[C@H](Cc1c[nH]cn1)NC(=O)[C@@H](NC(=O)[C@H](Cc1ccc(F)cc1)NC(=O)[C@@H](NC(=O)[C@H](CCCN=C(N)N)NC(=O)CNC)C(C)C)[C@@H](C)CC)C(=O)O (H-[Sar]RV[Phe(4-F)]IHPI-OH) | 158 nM | 750 ng min-1 rat-1 | 0 mmHg |  |
| 15% | CC[C@H](C)[C@H](NC(=O)[C@H](Cc1ccc(N)cc1)NC(=O)[C@@H](NC(=O)[C@H](CCCN=C(N)N)NC(=O)CNC)C(C)C)C(=O)N[C@@H](Cc1c[nH]cn1)C(=O)N1CCC[C@H]1C(=O)N[C@@H](Cc1ccccc1)C(=O)O (H-[Sar]RV[Phe(4-NH2)]IHPF-OH) |  |  |  |  |
| 10% | CC[C@H](C)[C@H](NC(=O)[C@H](Cc1ccc(B(O)O)cc1)NC(=O)[C@@H](NC(=O)[C@H](CCCN=C(N)N)NC(=O)CNC)C(C)C)C(=O)N[C@@H](Cc1c[nH]cn1)C(=O)N1CCC[C@H]1C(=O)N[C@@H](Cc1ccccc1)C(=O)O (H-[Sar]RV[Phe(4-B(OH)2)]IHPF-OH) |  |  |  |  |
| 0.1% | CCOc1ccc(C[C@H](NC(=O)[C@@H](NC(=O)[C@H](CCCN=C(N)N)NC(=O)CNC)C(C)C)C(=O)N[C@H](C(=O)N[C@@H](Cc2c[nH]cn2)C(=O)N2CCC[C@H]2C(=O)N[C@@H](Cc2ccccc2)C(=O)O)[C@@H](C)CC)cc1 |  | 150 ng min-1 rat-1 | 2.5 mmHg | > 1000 nM |
| 0% | CC[C@H](C)[C@H](NC(=O)[C@H](Cc1ccccc1)NC(=O)[C@@H](NC(=O)[C@H](CCCN=C(N)N)NC(=O)CNC)C(C)C)C(=O)N[C@@H](Cc1c[nH]cn1)C(=O)N1CCC[C@H]1C(=O)N[C@H](Cc1ccc(O)cc1)C(=O)O | 100 nM | 30 ng min-1 rat-1 | 5 mmHg |  |
| 0% | CC[C@H](C)[C@H](NC(=O)[C@@H]1CCCN1C(=O)[C@H](Cc1c[nH]cn1)NC(=O)[C@@H](NC(=O)[C@H](Cc1ccc(Cl)cc1)NC(=O)[C@@H](NC(=O)[C@H](CCCN=C(N)N)NC(=O)CNC)C(C)C)[C@@H](C)CC)C(=O)O (H-[Sar]RV[Phe(4-Cl)]IHPI-OH) | > 1000 nM | 500 ng min-1 rat-1 | 2 mmHg |  |
| 0% | CC[C@H](C)[C@H](NC(=O)[C@@H]1CCCN1C(=O)[C@H](Cc1c[nH]cn1)NC(=O)[C@@H](NC(=O)[C@H](Cc1ccc([N+](=O)[O-])cc1)NC(=O)[C@@H](NC(=O)[C@H](CCCN=C(N)N)NC(=O)CNC)C(C)C)[C@@H](C)CC)C(=O)O (H-[Sar]RV[Phe(4-NO2)]IHPI-OH) | 79.4 nM |  | 5 mmHg |  |
| 0.9% | CC[C@H](C)[C@H](NC(=O)[C@H](Cc1ccc(S(N)(=O)=O)cc1)NC(=O)[C@@H](NC(=O)[C@H](CCCN=C(N)N)NC(=O)CNC)C(C)C)C(=O)N[C@@H](Cc1c[nH]cn1)C(=O)N1CCC[C@H]1C(=O)N[C@@H](Cc1ccccc1)C(=O)O (H-[Sar]RV[Phe(4-SO2NH2)]IHPF-OH) |  |  |  |  |
|  | H-DRVFIHPY-OH |  |  |  | 240 nM |
| < 0.1% | H-DRVYIHPL-OH | 1.66 nM |  |  |  |
| 9% | CC[C@H](C)[C@H](NC(=O)[C@H](Cc1ccc(SCNC(C)=O)cc1)NC(=O)[C@@H](NC(=O)[C@H](CCCN=C(N)N)NC(=O)CNC)C(C)C)C(=O)N[C@@H](Cc1c[nH]cn1)C(=O)N1CCC[C@H]1C(=O)N[C@@H](Cc1ccccc1)C(=O)O (H-[Sar]RV[X2]IHPF-OH) | 8.13 nM |  |  |  |
